Active and inactive are the calls of the source. No cut-off for these calls is given here.
What was measured:
[1] = system: B16-F10; experiment: Induction of apoptosis in mouse B16F10 cells assessed as late apoptotic cells at 75 nM after 48 hrs by Annexin V-FITC/propidium iodide staining based flow cytometry (reference value: 13.54%); assay type: functional
[2] = system: B16-F10; experiment: Induction of apoptosis in mouse B16F10 cells assessed as necrotic cells at 75 nM after 48 hrs by Annexin V-FITC/propidium iodide staining based flow cytometry (reference value: 5.48%); assay type: functional
[3] = system: MCF7; experiment: Induction of apoptosis in human MCF7 cells assessed as late apoptotic cells at 10 uM after 48 hrs by Annexin V-FITC/propidium iodide staining based flow cytometry (reference value: 8.84%); assay type: functional
Method in brief: (§1)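 HEK293T (DMEM with 10% FBS) or MCF7 (DMEM/Ham's F-12 1:1, 10% FBS) cells treated 48 h with 10 μM compound or DMSO. Staining with Alexa Fluor 488 annexin V plus 5 μg/ml PI in HEPES/NaCl/CaCl2 binding buffer; 10,000 cells per sample read by flow cytometry; n = 3, mean ± S.E.M.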

[4] = system: MCF7; experiment: Induction of apoptosis in human MCF7 cells at 10 uM after 48 hrs in presence of MAGL inhibitor JZL184 by Annexin V-FITC/propidium iodide staining based flow cytometry; assay type: functional, cell-based
[5] = system: MCF7; experiment: Induction of apoptosis in human MCF7 cells assessed as early apoptotic cells at 10 uM after 48 hrs by Annexin V-FITC/propidium iodide staining based flow cytometry (reference value: 3.16%); assay type: functional; method in brief: as §1
[6] = system: HEK-293T; experiment: Induction of apoptosis in HEK293T cells assessed as late apoptotic cells at 10 uM after 48 hrs by Annexin V-FITC/propidium iodide staining based flow cytometry (reference value: 2.07%); assay type: cell-based; conditions: human; method in brief: as §1
[7] = system: B16-F10; experiment: Induction of apoptosis in mouse B16F10 cells assessed as live cells at 75 nM after 48 hrs by Annexin V-FITC/propidium iodide staining based flow cytometry (reference value: 79.55%); assay type: functional
[8] = system: B16-F10; experiment: Induction of apoptosis in mouse B16F10 cells assessed as late apoptotic cells at 35 nM after 48 hrs by Annexin V-FITC/propidium iodide staining based flow cytometry (reference value: 13.54%); assay type: functional
[9] = system: MCF7; experiment: Induction of apoptosis in human MCF7 cells assessed as necrotic cells at 10 uM after 48 hrs by Annexin V-FITC/propidium iodide staining based flow cytometry (reference value: 5.42%); assay type: functional; method in brief: as §1
[10] = system: B16-F10; experiment: Induction of apoptosis in mouse B16F10 cells assessed as necrotic cells at 35 nM after 48 hrs by Annexin V-FITC/propidium iodide staining based flow cytometry (reference value: 5.48%); assay type: functional
[11] = biological target: T1, Monoglyceride lipase (Homo sapiens, UniProt Q99685); experiment: Inhibition of recombinant human MAGL using 7-HRA as substrate preincubated for 60 mins followed by substrate addition by fluorescence assay; conditions: read-out: IC50
T1 sequence (Q99685 whole entry): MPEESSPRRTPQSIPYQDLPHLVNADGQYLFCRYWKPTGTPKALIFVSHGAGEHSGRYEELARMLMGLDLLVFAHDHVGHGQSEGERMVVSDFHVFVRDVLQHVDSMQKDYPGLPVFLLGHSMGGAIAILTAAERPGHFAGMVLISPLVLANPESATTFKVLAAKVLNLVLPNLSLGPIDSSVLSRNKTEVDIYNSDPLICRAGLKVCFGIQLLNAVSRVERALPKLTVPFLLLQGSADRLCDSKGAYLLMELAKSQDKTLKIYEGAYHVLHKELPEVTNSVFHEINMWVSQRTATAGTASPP

[12] = system: MCF7; experiment: Induction of apoptosis in human MCF7 cells at 10 uM after 48 hrs by Annexin V-FITC/propidium iodide staining based flow cytometry; assay type: functional, cell-based; method in brief: as §1
[13] = biological target: T2, Fatty-acid amide hydrolase 1 (Homo sapiens) (UniProt O00519); experiment: Inhibition of human FAAH at 10 uM using AAMCA as substrate preincubated for 1 hr followed by substrate addition measured after 30 mins by fluorescence assay relative to control
T2 sequence (whole entry): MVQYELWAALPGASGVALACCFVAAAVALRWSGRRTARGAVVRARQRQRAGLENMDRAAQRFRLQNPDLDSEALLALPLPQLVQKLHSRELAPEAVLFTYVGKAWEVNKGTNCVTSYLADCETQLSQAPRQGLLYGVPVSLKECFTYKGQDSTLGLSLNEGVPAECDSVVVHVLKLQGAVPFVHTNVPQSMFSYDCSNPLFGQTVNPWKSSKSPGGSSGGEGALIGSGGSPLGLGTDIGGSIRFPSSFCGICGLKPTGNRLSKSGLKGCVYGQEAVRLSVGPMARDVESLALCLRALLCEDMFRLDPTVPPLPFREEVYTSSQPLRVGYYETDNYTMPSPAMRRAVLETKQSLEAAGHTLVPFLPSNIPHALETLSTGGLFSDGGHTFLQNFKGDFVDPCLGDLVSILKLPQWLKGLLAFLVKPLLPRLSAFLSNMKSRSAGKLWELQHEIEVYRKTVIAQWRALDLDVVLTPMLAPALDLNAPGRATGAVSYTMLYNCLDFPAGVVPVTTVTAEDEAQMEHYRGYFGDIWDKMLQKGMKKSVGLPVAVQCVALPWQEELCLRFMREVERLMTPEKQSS
Method in brief: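 Recombinant human FAAH (C-terminal His-tagged, Sf21), 1 U/well, in 50 mM Tris-HCl, 1 mM EDTA, pH 9, preincubated 1 h at room temperature with 10 μM compound (final). AAMCA added to 20 μM final; fluorescence (ex 360/em 460 nm) read every 3 min for 30 min. Rate by linear regression, no-enzyme background subtracted, normalised to no-inhibitor control.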

[14] = system: B16-F10; experiment: Antiproliferative activity against mouse B16F10 cells at 10 uM after 48 hrs by Cyto Tracker red dye based flow cytometry; assay type: functional, cell-based
Method in brief: (§2)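 B16-F10 cells (Iscove's medium, 10% heat-inactivated FBS, 37 °C, 5% CO2) exposed to compound or DMSO for 48 h, stained with CytoTrack Red 628/643 and analysed by flow cytometry. Proliferation index (average number of cells that an initial cell became) expressed as fold change over DMSO control; n = 3; one-way ANOVA with Tukey post-test.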

[15] = system: B16-F10; experiment: Induction of apoptosis in mouse B16F10 cells assessed as necrotic cells at 10 uM after 48 hrs by Annexin V-FITC/propidium iodide staining based flow cytometry (reference value: 2.62%); assay type: functional
[16] = system: HEK-293T; experiment: Induction of apoptosis in HEK293T cells assessed as necrotic cells at 10 uM after 48 hrs by Annexin V-FITC/propidium iodide staining based flow cytometry (reference value: 8.09%); assay type: cell-based; conditions: human; method in brief: as §1
[17] = system: B16-F10; experiment: Antiproliferative activity against mouse B16F10 cells at 35 to 75 nM after 48 hrs by Cyto Tracker red dye based flow cytometry; assay type: functional, cell-based; method in brief: as §2
[18] = system: B16-F10; experiment: Induction of apoptosis in mouse B16F10 cells assessed as early apoptotic cells at 75 nM after 48 hrs by Annexin V-FITC/propidium iodide staining based flow cytometry (reference value: 1.43%); assay type: functional

O=C(Nc1cccc(-c2ccc(C(F)(F)F)cc2)c1)OCc1ccco1
Activity [1]: 30.39%
Activity [2]: 4.33%
Activity [3]: 25.63%
Activity [4]: Active
Activity [5]: 8.77%
Activity [6]: 2.1%
Activity [7]: 62.84%
Activity [8]: 29.37%
Activity [9]: 5.33%
Activity [10]: 2.62%
IC50 [11]: 6.7 µM
Activity [12]: Active
inhibition [13]: 10%
Activity [14]: Active
Activity [15]: 14.25%
Activity [16]: 8.4%
Activity [17]: Active
Activity [18]: 2.44%

From ChEMBL document CHEMBL4219238, “Design, synthesis, molecular modelling and in vitro cytotoxicity analysis of novel carbamate derivatives as inhibitors of Monoacylglycerol lipase” (Bioorg Med Chem, 2018)
